Source: ChEMBL document CHEMBL1123535, “Thiol addition to quinones: model reactions for the inactivation of thymidylate synthase by 5-p-benzoquinonyl-2'-deoxyuridine 5'-phosphate” (J Med Chem, 1986)

Tests used:
Thymidylate synthase [1] = biological target: T1, Thymidylate synthase (Homo sapiens, UniProt P04818); experiment: The rate constant in 70% ethanol
Target sequence in this assay (P04818 2-313 limits assumed): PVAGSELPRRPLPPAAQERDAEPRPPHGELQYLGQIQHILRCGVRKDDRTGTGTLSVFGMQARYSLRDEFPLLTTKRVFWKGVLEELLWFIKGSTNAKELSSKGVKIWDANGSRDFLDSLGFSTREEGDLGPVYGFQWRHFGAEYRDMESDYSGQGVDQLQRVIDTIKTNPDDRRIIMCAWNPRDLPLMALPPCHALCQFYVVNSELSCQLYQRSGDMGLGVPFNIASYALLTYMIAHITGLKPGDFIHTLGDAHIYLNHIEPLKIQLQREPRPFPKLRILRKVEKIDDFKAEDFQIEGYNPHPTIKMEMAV

Thymidylate synthase [2] = biological target: T1, Thymidylate synthase; experiment: The rate constant in Acetonitrile and buffered aqueous acetonitrile solution, at 30 degrees C and pH 6.8
Target sequence in this assay (P04818 2-313 limits assumed): as above

Thymidylate synthase [3] = biological target: T1, Thymidylate synthase; experiment: The observed rate constant with methyl mercaptoacetate in Acetonitrile and buffered aqueous acetonitrile solution at 1.6 x 10e-4 M concentration of 0.0015 M
Outline: (§1)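 Quinone nucleoside reacted with excess methyl mercaptoacetate in deoxygenated acetonitrile at […]. Water content was varied by adding known amounts of water to acetonitrile dried over 3-Å sieves. Initial quinone was 7.4×10^-5 to 1.6×10^-4 M, and thiol was varied. Pseudo-first-order kobsd was measured, and k2 came from log kobsd = log k2 + n log[thiol].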
Target sequence in this assay (P04818 2-313 limits assumed): as above

Thymidylate synthase [4] = biological target: T1, Thymidylate synthase; experiment: The rate constant with methyl mercaptoacetate in Acetonitrile and buffered aqueous acetonitrile solution at concentration of 0.0077 M; outline: as §1
Target sequence in this assay (P04818 2-313 limits assumed): as above

Thymidylate synthase [5] = biological target: T1, Thymidylate synthase; experiment: The observed rate constant with methyl mercaptoacetate in Acetonitrile and buffered aqueous acetonitrile solution at 1.6 x 10e-4 M concentration of 0.0026 M; outline: as §1
Target sequence in this assay (P04818 2-313 limits assumed): as above

Thymidylate synthase [6] = biological target: T1, Thymidylate synthase; experiment: The rate constant with methyl mercaptoacetate in Acetonitrile and buffered aqueous acetonitrile solution at concentration of 0.0039 M; outline: as §1
Target sequence in this assay (P04818 2-313 limits assumed): as above

Thymidylate synthase [7] = biological target: T1, Thymidylate synthase; experiment: The observed rate constant with methyl mercaptoacetate in Acetonitrile and buffered aqueous acetonitrile solution at 7.4 x 10e-5 M concentration of 0.0019 M; outline: as §1
Thymidylate synthase [8] = biological target: T1, Thymidylate synthase; experiment: The rate constant with methyl mercaptoacetate in Acetonitrile and buffered aqueous acetonitrile solution at concentration of 0.00096 M; outline: as §1
Thymidylate synthase [9] = biological target: T1, Thymidylate synthase; experiment: The rate constant with methyl mercaptoacetate in Acetonitrile and buffered aqueous acetonitrile solution at concentration of 0.012 M; outline: as §1
Thymidylate synthase [10] = biological target: T1, Thymidylate synthase; experiment: The observed rate constant with methyl mercaptoacetate in Acetonitrile and buffered aqueous acetonitrile solution at 1.6 x 10e-4 M concentration of 0.012 M; outline: as §1
Thymidylate synthase [11] = biological target: T1, Thymidylate synthase; experiment: The observed rate constant with methyl mercaptoacetate in Acetonitrile and buffered aqueous acetonitrile solution at 9.7 x 10e-5 M concentration of 0.0029 M; outline: as §1
Thymidylate synthase [12] = biological target: T1, Thymidylate synthase; experiment: The observed rate constant with methyl mercaptoacetate in Acetonitrile and buffered aqueous acetonitrile solution at 1.4 x 10e-4 M concentration of 0.0039; outline: as §1
Thymidylate synthase [13] = biological target: T1, Thymidylate synthase; experiment: The observed rate constant with methyl mercaptoacetate in Acetonitrile and buffered aqueous acetonitrile solution at 1.4 x 10e-4 M concentration of 0.0077; outline: as §1
Thymidylate synthase [14] = biological target: T1, Thymidylate synthase; experiment: The observed rate constant with methyl mercaptoacetate in Acetonitrile and buffered aqueous acetonitrile solution at 7.4 x 10e-5 M concentration of 0.00098 M; outline: as §1
Thymidylate synthase [15] = biological target: T1, Thymidylate synthase; experiment: The observed rate constant with methyl mercaptoacetate in Acetonitrile and buffered aqueous acetonitrile solution at 9.7 x 10e-5 M concentration of 0.0096 M; outline: as §1
Thymidylate synthase [16] = biological target: T1, Thymidylate synthase; experiment: The observed rate constant with methyl mercaptoacetate in Acetonitrile and buffered aqueous acetonitrile solution at 9.7 x 10e-5 M concentration of 0.00096 M; outline: as §1
Thymidylate synthase [17] = biological target: T1, Thymidylate synthase; experiment: The observed rate constant with methyl mercaptoacetate in Acetonitrile and buffered aqueous acetonitrile solution at 1.4 x 10e-4 M concentration of 0.0020; outline: as §1
Thymidylate synthase [18] = biological target: T1, Thymidylate synthase; experiment: The observed rate constant with methyl mercaptoacetate in Acetonitrile and buffered aqueous acetonitrile solution at 1.6 x 10e-4 M concentration of 0.0036 M; outline: as §1
Thymidylate synthase [19] = biological target: T1, Thymidylate synthase; experiment: The observed rate constant with methyl mercaptoacetate in Acetonitrile and buffered aqueous acetonitrile solution at 9.7 x 10e-5 M concentration of 0.0048 M; outline: as §1
Thymidylate synthase [20] = biological target: T1, Thymidylate synthase; experiment: The observed rate constant with methyl mercaptoacetate in Acetonitrile and buffered aqueous acetonitrile solution at 1.6 x 10e-4 M concentration of 0.0061 M; outline: as §1
Thymidylate synthase [21] = biological target: T1, Thymidylate synthase; experiment: The observed rate constant with methyl mercaptoacetate in Acetonitrile and buffered aqueous acetonitrile solution at 7.4 x 10e-5 M concentration of 0.0039 M; outline: as §1
Thymidylate synthase [22] = biological target: T1, Thymidylate synthase; experiment: The rate constant in 75% aqueous Acetonitrile […] as reagent
Thymidylate synthase [23] = biological target: T1, Thymidylate synthase; experiment: The rate constant in 75% aqueous Acetonotrileas methyl mercaptoacetate as reagent
Thymidylate synthase [24] = biological target: T1, Thymidylate synthase; experiment: The rate constant in Acetonitrile and buffered aqueous acetonitrile solution, at 30 degrees Celsius and pH 8.1
Thymidylate synthase [25] = biological target: T1, Thymidylate synthase; experiment: The rate constant in Acetonitrile and buffered aqueous acetonitrile solution, at 25 degrees Celsius and pH 7.4
Thymidylate synthase [26] = biological target: T1, Thymidylate synthase; experiment: Binding affinity against thymidylate synthase
Outline: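 Thymidylate synthase was inactivated at pH 6.8 and 30 °C, and time-dependent loss of activity was followed. Observed inactivation rate constants, including runs with substrate present (substrate protection), were fitted to 1/kobsd = [Ki[S]/(Km[I]) + Ki/kinact](1/[I]) + 1/kinact to give Ki and kinact. The second-order constant was taken as kinact/Ki.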
Target sequence in this assay (P04818 whole entry): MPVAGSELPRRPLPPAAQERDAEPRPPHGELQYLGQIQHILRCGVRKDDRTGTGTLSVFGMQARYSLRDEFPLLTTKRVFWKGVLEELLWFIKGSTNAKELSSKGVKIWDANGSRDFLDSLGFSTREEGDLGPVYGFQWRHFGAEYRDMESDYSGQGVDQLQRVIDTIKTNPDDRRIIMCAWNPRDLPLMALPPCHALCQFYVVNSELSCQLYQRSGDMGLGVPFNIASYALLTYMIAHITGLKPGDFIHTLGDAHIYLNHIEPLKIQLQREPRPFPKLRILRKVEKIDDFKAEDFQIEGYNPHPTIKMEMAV

Thymidylate synthase [27] = biological target: T1, Thymidylate synthase

Compound CC1=CC(=O)c2ccccc2C1=O has a k2 (Thymidylate synthase [1]) of 0.14 M⁻¹ s⁻¹.

Work on O=C1C=CC(=O)C(c2ccccc2)=C1 yielded a k2 (Thymidylate synthase [2]) of 2600 M⁻¹ s⁻¹.

Work on CC(=O)OC[C@H]1O[C@@H](n2cc(C3=CC(=O)C=CC3=O)c(=O)[nH]c2=O)C[C@@H]1OC(C)=O yielded a k obs (Thymidylate synthase [3]) of 0.00184 s⁻¹, a k2 (Thymidylate synthase [4]) of 2.3 M⁻¹ s⁻¹ and a k obs (Thymidylate synthase [5]) of 0.00334 s⁻¹. The k2 (Thymidylate synthase [6]) was 4.7 M⁻¹ s⁻¹, the k obs (Thymidylate synthase [7]) was 0.00919 s⁻¹ and the k2 (Thymidylate synthase [8]) was 0.53 M⁻¹ s⁻¹. The k2 (Thymidylate synthase [9]) was 1.7 M⁻¹ s⁻¹, the k obs (Thymidylate synthase [10]) was 0.0197 s⁻¹ and the k obs (Thymidylate synthase [11]) was 0.00154 s⁻¹. It also gave a k obs (Thymidylate synthase [12]) of 0.00969 s⁻¹, a k obs (Thymidylate synthase [13]) of 0.0167 s⁻¹ and a k obs (Thymidylate synthase [14]) of 0.00384 s⁻¹. For the same compound, the k obs (Thymidylate synthase [15]) was 0.00501 s⁻¹, the k obs (Thymidylate synthase [16]) was 0.000434 s⁻¹ and the k obs (Thymidylate synthase [17]) was 0.00434 s⁻¹. The k obs (Thymidylate synthase [18]) was 0.00518 s⁻¹, the k obs (Thymidylate synthase [19]) was 0.0025 s⁻¹ and the k obs (Thymidylate synthase [20]) was 0.00952 s⁻¹. The k obs (Thymidylate synthase [21]) was 0.0184 s⁻¹.

In the case of O=C1C=CC(=O)C(c2cn([C@H]3C[C@H](O)[C@@H](CO)O3)c(=O)[nH]c2=O)=C1, the k2 (Thymidylate synthase [22]) is reported as 5 M⁻¹ s⁻¹ and the k2 (Thymidylate synthase [23]) is reported as > 1000 M⁻¹ s⁻¹.

With O=c1ccn([C@H]2C[C@H](O)[C@@H](COP(=O)(O)O)O2)c(=O)[nH]1 the k2 (Thymidylate synthase [2]) was > 760000 M⁻¹ s⁻¹.

For C=CC(=O)OC, the k2 (Thymidylate synthase [24]) was 0.11 M⁻¹ s⁻¹.

In the case of CC1C=CC(=O)O1 (centres undefined), the k2 (Thymidylate synthase [25]) is reported as 0.037 M⁻¹ s⁻¹.

O=C1C=CC(=O)C(c2cn([C@H]3C[C@H](O)[C@@H](COP(=O)(O)O)O3)c(=O)[nH]c2=O)=C1 was tested, and the k2 (Thymidylate synthase [2]) was 32000 M⁻¹ s⁻¹, the Ki (Thymidylate synthase [26]) was 2000 nM and the k cat (Thymidylate synthase [27]) was 0.065 s⁻¹.
